Data on 23 compounds can be found in ChEMBL document CHEMBL3243948, “Vitamin B6 antagonists obtained by replacing or modifying the 2-methyl group” (J Med Chem, 1977).

For assay [1], the system named is TA3. The assay is described as follows: Growth inhibition of mouse TA3 cells in presence of 10^-5 M pyridoxal. The assay is classed as functional. An outline of the steps:
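TA3 mouse mammary adenocarcinoma cells grown in complete Eagle's medium, which holds a higher pyridoxal level than the minimal medium. Compounds were tested for growth inhibition.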

The test system of assay [2] is TA3. The assay is described as follows: Growth inhibition of mouse TA3 cells in presence of 10^-7 M pyridoxal. The class given is functional. An outline of the steps: (§1)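 Mouse mammary adenocarcinoma TA3 cells cultured in Eagle's medium with minimal pyridoxal (1 X 10^-7 M) to sustain growth. Compounds were scored for inhibition of growth.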
Assay [3] concerns TA3. The assay is described as follows: Growth inhibition of mouse TA3 cells in presence of 10^-7 M pyridoxal relative to control. The assay is classed as functional. An outline of the steps: as §1
In assay [4] the test system is TA3. The assay can be described thus: Growth inhibition of mouse TA3 cells at 1 X 10^-4 M in presence of 10^-7 M pyridoxal. The assay is classed as functional, cell-based.
For a further assay, the target named is T1, Pyridoxal kinase (Homo sapiens, UniProt O00764).
T1 sequence (O00764 whole entry): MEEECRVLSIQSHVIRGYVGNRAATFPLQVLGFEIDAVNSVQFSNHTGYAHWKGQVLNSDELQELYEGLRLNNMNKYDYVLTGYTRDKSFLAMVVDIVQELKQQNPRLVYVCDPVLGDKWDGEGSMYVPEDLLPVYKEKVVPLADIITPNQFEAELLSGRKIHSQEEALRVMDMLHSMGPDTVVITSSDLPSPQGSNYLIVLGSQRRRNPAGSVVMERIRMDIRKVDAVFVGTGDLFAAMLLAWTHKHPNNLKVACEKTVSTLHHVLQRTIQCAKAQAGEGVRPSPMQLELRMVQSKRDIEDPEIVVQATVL
The assay is described as follows: Competitive inhibition of pyridoxal phosphokinase (unknown origin). An outline of the steps:
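Inhibitor tested against pyridoxal phosphokinase-catalysed phosphorylation of pyridoxal (substrate). Ki derived from competitive kinetics.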

The mark [5] stands for this setting: Mus musculus, TA3, read-out: ID50 (the source's name).

Active and inactive are the calls of the source. The calls are words filed in the database; no cut-off is given here.

As for `Cl.Nc1ncc(CO)c(CO)c1O`, the “growth inhibition (GI)” value in the assay on TA3 [1] is “inactive”. In the assay with TA3 [2], the ID50 was 1.25 ×10⁻⁵ M.

For `NC(=O)c1ncc(CO)c(CO)c1O`, in the assay on TA3 [2], the ID50 is listed as 1 ×10⁻⁴ M. Further, the “growth inhibition (GI)” value in the assay with TA3 [3] worked out at 40%.

As to `N/N=C/c1ncc(CO)c(CO)c1O`, the ID50 in the assay on TA3 [2] was found to be 2.3 ×10⁻⁴ M.

Consider `OCc1cnc(/C=N/N=C/c2ncc(CO)c(CO)c2O)c(O)c1CO`, for which the ID50 stood at 1.1 ×10⁻⁵ M in the assay on TA3 [1] and 1.6 ×10⁻⁵ M in the assay with TA3 [2].

As for `COc1cncc2c1C(=O)OC2=O`, the “growth inhibition (GI)” value in the assay with TA3 [4] is “inactive”.

`C=Cc1ncc(CO)c(CO)c1O`: the IC50 with TA3 [1] (setting [5]) and in the assay on TA3 [2] (setting [5]) was 9.4 µM in each case.

On to `O=C(O)c1ncc(CO)c(CO)c1O`, for which the ID50 in the assay with TA3 [2] is over 1 ×10⁻⁴ M.

`NCc1ncc(CO)c(CO)c1O`: the ID50 in the assay with TA3 [2] is on record as 1 ×10⁻⁵ M. Also, in the assay on TA3 [3], the “growth inhibition (GI)” value turned out to be 25%.

Consider `COc1c(C)ncc(CO)c1CO`, for which the “growth inhibition (GI)” value in the assay on TA3 [4] is “inactive”.

Usually Ki stands for a measure of affinity in units of concentration, obtained from inhibition or displacement. For the compound `C#Cc1ncc(CO)c(CO)c1O`, on Pyridoxal kinase, the Ki was 105 µM.

Take `CNc1ncc(CO)c(CO)c1O.Cl`: the ID50 in the assay on TA3 [2] turned out to be 1 ×10⁻⁴ M. In the assay with TA3 [3], the “growth inhibition (GI)” value is 15%.

As for `COc1cncc(CO)c1CO`, in the assay on TA3 [4], the “growth inhibition (GI)” value is “inactive”.

For `OCc1cnc(Cl)c(O)c1CO`, in the assay on TA3 [1], the “growth inhibition (GI)” value was “inactive”. Also, the ID50 with TA3 [2] turned out to be 4.5 ×10⁻⁵ M. Moreover, the inhibitory constant (Ki) on Pyridoxal kinase stood at 24 µM.

Consider `Cn1c(=O)oc2c(CO)c(CO)cnc21`, for which the ID50 with TA3 [2] was over 1 ×10⁻⁴ M.

Consider `OCc1cnc(F)c(O)c1CO`, for which the ID50 in the assay on TA3 [2] was over 1 ×10⁻⁴ M.

For `O=Cc1ncc(CO)c(CO)c1O`, the ID50 in the assay with TA3 [2] stood at 1.7 ×10⁻⁴ M.

Consider `COc1cncc(C(=O)O)c1C(=O)O`, for which the “growth inhibition (GI)” value with TA3 [4] is “inactive”.

Regarding `COc1c(C(=O)O)ncc(C(=O)O)c1C(=O)O`, the “growth inhibition (GI)” value with TA3 [4] is “inactive”.

Turning to `COC(=O)c1cncc(OC)c1C(=O)OC`, the “growth inhibition (GI)” value in the assay with TA3 [4] was “inactive”.

`Br.COC(=O)N(C)c1ncc(CO)c(CO)c1OCc1ccccc1`: the ID50 in the assay on TA3 [2] was 1.6 ×10⁻⁴ M.

As to `CC1(C)OCc2cnc(CCl)c(OCc3ccccc3)c2CO1.Cl`, the ID50 in the assay on TA3 [2] worked out at 12 ×10⁻⁵ M.

With `CCOC(=O)c1cncc(OC)c1C(=O)OCC`, in the assay with TA3 [4], the “growth inhibition (GI)” value is “inactive”.

For `O=C(SCc1ncc(CO)c(CO)c1OCc1ccccc1)c1ccccc1`, the ID50 in the assay on TA3 [2] is reported as 3 ×10⁻⁵ M.
